# Screening results deposited in PubChem by Broad Institute.
# Pf Dd2 inh: P. falciparum Dd2 growth inhibition; SYBR Green, 72 h; hits give low values; actives 2.3% (n = 94,000); activity change, % at 10 µM; in the data active = activity change below about -80%; inconclusive = no clear call, values can overlap the other calls
# T cruzi growth: blocks T. cruzi growth in NIH3T3 culture; actives 5.9% (n = 77,000); inhibition, % at 8.34 µM; T. cruzi beta-gal in NIH3T3, GalScreen luminescence, 90 h;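 active = mean inhibition above about 93%, with at least 55% of replicates each passing it, limit read from the data, passing the limit was not always enough; inconclusive = only one of those two conditions holds; inactive = neither condition holds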
# GASC1 inh: inhibitors of human demethylase GASC-1 KDM4C. Q9H3R0. GST-KDM4C 2-372, H3K9me3 peptide, LANCE TR-FRET. inhibition, % at 12.5 µM. actives 0.15% (n = 96,000);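 active = mean replicate inhibition above about 25%, with at least 55% of replicates also reaching it, limit read from the data, passing the limit was not always enough; inconclusive = only one of those two conditions met; inactive = neither condition met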
# Target sequence (Q9H3R0 2-372 limits assumed): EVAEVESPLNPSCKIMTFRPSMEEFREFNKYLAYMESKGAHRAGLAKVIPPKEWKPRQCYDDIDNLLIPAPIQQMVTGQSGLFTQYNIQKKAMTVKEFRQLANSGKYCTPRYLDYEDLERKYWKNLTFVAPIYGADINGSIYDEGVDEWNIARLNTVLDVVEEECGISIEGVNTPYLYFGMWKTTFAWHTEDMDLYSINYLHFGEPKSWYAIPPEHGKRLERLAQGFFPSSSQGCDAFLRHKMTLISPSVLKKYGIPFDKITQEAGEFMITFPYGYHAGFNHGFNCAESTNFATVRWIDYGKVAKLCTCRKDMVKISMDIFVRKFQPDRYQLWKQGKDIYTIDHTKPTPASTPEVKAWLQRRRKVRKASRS
#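 Test system: N-terminal GST-fused human GASC-1 (KDM4C) fragment, residues 2-372; quantity: GASC-1 enzyme at 10 nM final in reaction; dosing: single dose; schedule: 30 min demethylation and 1 h detection at room temperature; signal: LANCE TR-FRET, excitation 340 nm, emissions 618 and 671 nm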
# IDH1 R132H inh: IDH1 R132H (human) inhibition | actives 0.18% (n = 70,000) | IDH1 R132H reductase, diaphorase/resazurin fluorescence, 60 min | O75874 | inhibition, % at 10 µM; in the data active = inhibition above about 34%; inconclusive = no clear call, values can overlap the other calls; inactive = below about 11%;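 note: 0% = DMSO and 100% = no enzyme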
# An asterisk follows results filed as active; ? = inconclusive; / = no result shown; ! = a repeat was not active. Sampled rows, rich in hits. Any-hit rate of the full collection: about 5.9%.
SMILES,Pf Dd2 inh,T cruzi growth,GASC1 inh,IDH1 R132H inh
COc1ccccc1C#Cc1ccc2c(c1)[C@H]1NCC[C@H]1[C@@H](CO)N2,-87*,/,-2,/
O=C(Nc1ccccc1)N1CCCCN2[C@H](C1)[C@@H](c1ccc(-c3ccccc3)cc1)[C@@H]2CO,-33,83,-1,/
CC1OC(c2cc3oc(-c4ccccc4)cc(=O)c3c(O)c2O)CC(O)C1O (stereo not given),/,/,/,0
C[C@@H]1CN([C@H](C)CO)S(=O)(=O)c2ccc(C3=CCCC3)cc2O[C@@H]1CN(C)Cc1ccncc1,-19,74,4,/
C[C@H](CO)N1C[C@H](C)[C@H](CN(C)C(=O)Nc2cccc(Cl)c2Cl)OCc2ccccc2-c2c(n(C)c3ccccc23)C1=O,-79,/,-3,/
COc1cc(CN2C[C@@H]3N[C@H](C2)C3c2ccc(-c3cccc(OC)c3)cc2)cc(OC)c1 (stereo not given in full),-75,/,0,/
COc1cccc(CN2CCCCN3[C@H](CO)[C@@H](c4ccc(C#Cc5cccnc5)cc4)[C@H]3C2)c1,-86*,94,1,/
CCCNC(=O)C[C@@H]1C[C@H]2c3cc(N(C)C)ccc3O[C@H]2[C@@H](CO)O1,10,28,28*,-3
C[C@H]1CN([C@@H](C)CO)C(=O)c2cc(NC(=O)CCCCCC(=O)Nc3ccccc3N)ccc2O[C@H]1CN(C)Cc1ccc(C(F)(F)F)cc1,-25,90,1,/
C[C@H]1CN([C@@H](C)CO)S(=O)(=O)c2ccc(C3=CCCCC3)cc2O[C@@H]1CN(C)C(=O)Nc1ccc2c(c1)OCO2,-2,/,-2,-1
COc1ccc(NC(=O)Nc2ccc3c(c2)C(=O)N([C@@H](C)CO)C[C@H](C)[C@@H](CN(C)C(=O)Cc2ccccc2)OCCCC[C@@H](C)O3)cc1,-86*,68,-1,2
C[C@H]1CN([C@@H](C)CO)C(=O)c2cc(NC(=O)Cc3cn(C)c4ccccc34)ccc2O[C@H]1CN(C)S(=O)(=O)c1cccs1,-90*,62,-2,0
C[C@H]1CCCCO[C@H](CN(C)C(=O)Nc2ccc(C(F)(F)F)cc2)[C@@H](C)CN([C@@H](C)CO)C(=O)c2cc(NC(=O)Nc3ccc(F)cc3)ccc2O1,-80*,101,0,0
COCC(=O)N1CC2(C1)CN(Cc1ccccc1F)[C@H](CO)c1[nH]c3cc(OC)ccc3c12,-88*,/,-1,/
COc1ccc2c3c(n(C)c2c1)[C@@H](CO)N(C(=O)Nc1ccc(F)cc1)CC31CN(C(=O)c2ccc3c(c2)OCO3)C1,-87*,/,1,/
C[C@@H]1CCCCO[C@@H](CN(C)S(=O)(=O)c2ccc(Cl)cc2)[C@H](C)CN([C@@H](C)CO)C(=O)c2cc(NS(=O)(=O)c3ccc(Cl)cc3)ccc2O1,1,61,-1,/
C[C@H](CO)N1C[C@H](C)[C@H](CN(C)S(=O)(=O)c2cccs2)OCCCC[C@H](C)Oc2ccc(NC(=O)Nc3ccc(F)cc3)cc2C1=O,-28,92,-1,2
C/C=C/c1ccccc1[C@H]1[C@@H](C#N)N(C(=O)NC2CCCC2)[C@H]1CO,-82*,/,0,/
CCCc1cn(CC[C@H]2CC[C@@H](NS(=O)(=O)c3ccc(-c4ccccc4)cc3)[C@H](CO)O2)nn1,-94*,60,0,0
C[C@H]1CN([C@@H](C)CO)S(=O)(=O)c2ccc(C#Cc3ccccc3)cc2O[C@H]1CN(C)C(=O)C1CC1,-88*,74,-1,0
Cc1ccc(NC(=O)COc2ccc3c(=O)c(-c4ccccc4Cl)coc3c2)cc1,/,/,/,-1
NC(=O)CSc1nc2sc3c(c2c(=O)n1Cc1ccccc1)CCCC3,/,/,/,0
C[C@H]1CN([C@@H](C)CO)S(=O)(=O)c2ccc(C#Cc3cccc(F)c3)cc2O[C@@H]1CN(C)C,27,25,55*,71*
C[C@H](CO)N1C[C@H](C)[C@H](CN(C)S(=O)(=O)c2ccc([N+](=O)[O-])cc2)OCc2ccccc2-c2c(n(C)c3ccccc23)C1=O,-92*,/,-1,/
C[C@@H]1CN([C@@H](C)CO)C(=O)Cc2cc(NC(=O)Cc3cn(C)c4ccccc34)ccc2O[C@H]1CN(C)Cc1ccc(Oc2ccccc2)cc1,-90*,9,6,0
SMILES,Pf Dd2 inh,T cruzi growth,GASC1 inh,IDH1 R132H inh
CC(=O)c1cccc(-n2nnnc2SCC(=O)Nc2ccccc2F)c1,/,/,/,0
CSc1ccc(S(=O)(=O)N(CC(=O)O)c2ccc(C)cc2)cc1,/,/,/,0
CCOC(=O)c1ccc(NC(=O)C2CC(C)=C(C)CC2C(=O)O)cc1 (stereo not given),/,/,/,6
COc1ccc2c3c(n(C)c2c1)[C@H](CO)NCC31CCN(Cc2ccc(F)cc2)CC1,-83*,/,/,/
COc1ccccc1NC(=O)C1CCCN(S(=O)(=O)c2cc(Cl)ccc2Cl)C1 (stereo not given),/,/,/,0
COc1ccc(C#Cc2ccc3c(c2)[C@H]2[C@H](CCN2S(=O)(=O)c2ccccc2F)[C@H](CO)N3C)cc1,-21,-10,0,/
COc1ccc(S(=O)(=O)N(C)C[C@H]2OCCCC[C@@H](C)Oc3ccc(NC(=O)NC4CCCCC4)cc3C(=O)N([C@@H](C)CO)C[C@H]2C)cc1,-61,93,-2,/
O=C(c1ccc(F)cc1)N1CC(=O)N2[C@H](CO)[C@@H](c3ccc(C#Cc4ccc(F)cc4)cc3)[C@H]2C1,-29,/,-1,/
C[C@@H]1CN([C@H](C)CO)C(=O)c2c(c3ccccc3n2C)-c2ccccc2CO[C@@H]1CN(C)C(=O)Nc1ccc(-c2ccccc2)cc1,-83*,/,-5,/
CCCNC(=O)N1[C@H](C#N)[C@H](c2ccc(-c3cccc(OC)c3)cc2)[C@H]1CO,-85*,77,0,/
C[C@H]1CN([C@@H](C)CO)C(=O)c2c(c3ccccc3n2C)-c2ccccc2CO[C@H]1CN(C)Cc1cccc(C(F)(F)F)c1,-75,/,-4,/
Cc1cc(C)nc(SC(C)C(=O)Nc2ccccc2)n1 (stereo not given),/,/,/,0
C[C@H]1CN([C@@H](C)CO)C(=O)c2cccc(NC(=O)Nc3ccc(C(F)(F)F)cc3)c2O[C@H]1CN(C)Cc1ccc(Oc2ccccc2)cc1,2,93,-1,-4
C[C@H](CO)N1C[C@H](C)[C@H](CN(C)C(=O)Cc2ccncc2)Oc2cc(C#CC3CCCCC3)ccc2S1(=O)=O,-86*,86,-2,?
